Source: ChEMBL document CHEMBL1125789, “Synthesis and selective class III antiarrhythmic activity of novel N-heteroaralkyl-substituted 1-(aryloxy)-2-propanolamine and related propylamine derivatives” (J Med Chem, 1991)

Tests used:
Canis familiaris [1] = species on record: Canis familiaris; experiment: Repolarization to reach -60mV, in canine Purkinje Fibers at a concentration of 0.3 uM at 300 ms (simulating tachycardia); assay type: functional, Canis lupus familiaris, Purkinje fiber
In short: (§1)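 Isolated canine Purkinje fiber bundles were driven by square-wave pulses 2.0 ms long at 2× threshold and equilibrated ≥1 h to steady state. Each concentration was superfused 45–60 min before recording, and action potentials were sampled at 4–6 sites per fiber in control and after drug, giving Vmax and APD to −60 mV.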

Canis familiaris [2] = species on record: Canis familiaris; experiment: Repolarization to reach -60mV, in canine Purkinje Fibers at a concentration of 1.0 uM at 300 ms (simulating tachycardia); assay type: functional, Canis lupus familiaris, Purkinje fiber; in short: as §1
Canis familiaris [3] = species on record: Canis familiaris; experiment: Repolarization to reach -60mV, in canine Purkinje Fibers at a concentration of 3.0 uM at 300 ms (simulating tachycardia); assay type: functional, Canis lupus familiaris, Purkinje fiber; in short: as §1
Canis familiaris [4] = species on record: Canis familiaris; experiment: repolarization to reach -60mV, in canine Purkinje Fibers at a concentration of 0.3 uM at 1000 ms (simulating normal heart rate); assay type: functional, Canis lupus familiaris, Purkinje fiber
In short: (§2)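 Purkinje fiber bundles were stimulated with square-wave current pulses of 2.0 ms at twice threshold and equilibrated for at least 1 h, or until action potential parameters were steady. Each concentration was superfused for 45-60 min to reach steady state. Action potentials were recorded at four to six sites per fiber, under control and after drug.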

Canis familiaris [5] = species on record: Canis familiaris; experiment: repolarization to reach -60mV, in canine Purkinje Fibers at a concentration of 1.0 uM at 1000 ms (simulating normal heart rate); assay type: functional, Canis lupus familiaris, Purkinje fiber; in short: as §2
Canis familiaris [6] = species on record: Canis familiaris; experiment: repolarization to reach -60mV, in canine Purkinje Fibers at a concentration of 3.0 uM at 1000 ms (simulating normal heart rate); assay type: functional, Canis lupus familiaris, Purkinje fiber; in short: as §2
Canis familiaris [7] = species on record: Canis familiaris; experiment: Maximum rate of rise of the upstroke of transmembrane potential, in canine Purkinje Fibers at a concentration of 0.3 uM at 1000 ms (simulating normal heart rate); assay type: functional; set-up: unit not given here; conditions: Canis lupus familiaris, Purkinje fiber; in short: as §1
Canis familiaris [8] = species on record: Canis familiaris; experiment: Maximum rate of rise of the upstroke of transmembrane potential, in canine Purkinje Fibers at a concentration of 0.3 uM at 300 ms (simulating tachycardia); assay type: functional; set-up: unit not given here; conditions: Canis lupus familiaris, Purkinje fiber; in short: as §1
Canis familiaris [9] = species on record: Canis familiaris; experiment: Maximum rate of rise of the upstroke of transmembrane potential, in canine Purkinje Fibers at a concentration of 1.0 uM at 1000 ms (simulating normal heart rate); assay type: functional; set-up: unit not given here; conditions: Canis lupus familiaris, Purkinje fiber; in short: as §1
Canis familiaris [10] = species on record: Canis familiaris; experiment: Maximum rate of rise of the upstroke of transmembrane potential, in canine Purkinje Fibers at a concentration of 1.0 uM at 300 ms (simulating tachycardia); assay type: functional; set-up: unit not given here; conditions: Canis lupus familiaris, Purkinje fiber; in short: as §1
Canis familiaris [11] = species on record: Canis familiaris; experiment: Maximum rate of rise of the upstroke of transmembrane potential, in canine Purkinje Fibers at a concentration of 3.0 uM at 1000 ms (simulating normal heart rate); assay type: functional; set-up: unit not given here; conditions: Canis lupus familiaris, Purkinje fiber; in short: as §1
Canis familiaris [12] = species on record: Canis familiaris; experiment: Maximum rate of rise of the upstroke of transmembrane potential, in canine Purkinje Fibers at a concentration of 3.0 uM at 300 ms (simulating tachycardia); assay type: functional; set-up: unit not given here; conditions: Canis lupus familiaris, Purkinje fiber; in short: as §1
Canis familiaris [13] = species on record: Canis familiaris; experiment: Repolarization to reach -60mV, in canine Purkinje Fibers at a concentration of 0.10 uM at 300 ms (simulating tachycardia); assay type: functional, Canis lupus familiaris, Purkinje fiber; in short: as §1
Canis familiaris [14] = species on record: Canis familiaris; experiment: repolarization to reach -60mV, in canine Purkinje Fibers at a concentration of 0.10 uM at 1000 ms (simulating normal heart rate); assay type: functional, Canis lupus familiaris, Purkinje fiber; in short: as §2
Canis familiaris [15] = species on record: Canis familiaris; experiment: Maximum rate of rise of the upstroke of transmembrane potential, in canine Purkinje Fibers at a concentration of 0.10 uM at 1000 ms (simulating normal heart rate); assay type: functional; conditions: Canis lupus familiaris, Purkinje fiber; in short: as §1
Canis familiaris [16] = species on record: Canis familiaris; experiment: Maximum rate of rise of the upstroke of transmembrane potential, in canine Purkinje Fibers at a concentration of 0.10 uM at 300 ms (simulating tachycardia); assay type: functional; conditions: Canis lupus familiaris, Purkinje fiber; in short: as §1
Canis familiaris [17] = experiment: Atrial effective refractory period by the compound in open chest anesthetized dog, after iv administration at a dose of 5.0 mg/kg.; assay type: functional, Canis lupus familiaris, Cardiac atrium; set-up: unit not given here
In short: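 Open-chest mongrel dogs under sodium pentobarbital anesthesia (30 mg/kg iv plus 5 mg/kg per h), paced at basic cycle length 300 ms. Atrial effective refractory period was determined by electrical stimulation before and after iv or intraduodenal compound and reported as change from control.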

Canis familiaris [18] = experiment: Heart beat by the compound in open chest anesthetized dog, after iv administration at a dose of 5.0 mg/kg.; assay type: functional, Canis lupus familiaris; set-up: unit not given here
In short: (§3)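 Hemodynamics (heart rate, mean arterial pressure) recorded in pentobarbital-anesthetized (30 mg/kg iv, 5 mg/kg per h maintenance) open-chest mongrel dogs during the refractoriness study at BCL 300 ms. Readings were taken before and after iv or intraduodenal compound and expressed as change from control.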

Canis familiaris [19] = experiment: Atrial conduction time by the compound in open chest anesthetized dog, after iv administration at a dose of 5.0 mg/kg.; assay type: functional, Canis lupus familiaris, Cardiac atrium; set-up: unit not given here
In short: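 Mongrel dogs anesthetized with sodium pentobarbital (30 mg/kg iv, then 5 mg/kg per h), chest opened, paced at BCL 300 ms. Atrial conduction time was taken as the interval between electrograms recorded at the proximal and distal sites of the atrial recording electrode array, before and after iv or intraduodenal dosing. Values are changes from control.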

Canis familiaris [20] = experiment: Mean arterial pressure by the compound in open chest anesthetized dog, after iv administration at a dose of 5.0 mg/kg.; assay type: functional, Canis lupus familiaris, Artery; set-up: unit not given here; in short: as §3
Canis familiaris [21] = experiment: Ventricular effective refractory period by the compound in open chest anesthetized dog, after iv administration at a dose of 5.0 mg/kg.; assay type: functional, Canis lupus familiaris, Heart; set-up: unit not given here
Canis familiaris [22] = experiment: Ventricular conduction time by the compound in open chest anesthetized dog, after iv administration at a dose of 5.0 mg/kg.; assay type: functional, Canis lupus familiaris, Heart; set-up: unit not given here
In short: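 Mongrel dogs were anesthetized with sodium pentobarbital (30 mg/kg iv, then 5 mg/kg per h), the chest opened, and the heart paced at BCL 300 ms. Compound was given iv or intraduodenally. Ventricular conduction time was taken as the interval between electrograms at the proximal and distal sites of the recording electrode array. 2-5 dogs per dose.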

| SMILES | APD (Canis familiaris [3]) [%] | APD (Canis familiaris [6]) [%] | Vmax (Canis familiaris [11]) | Vmax (Canis familiaris [12]) | further results |
| --- | --- | --- | --- | --- | --- |
| CN(Cc1ccc2cc(F)ccc2n1)CC(O)COc1ccc(NS(C)(=O)=O)cc1 (stereo not given) | 22 | 55 | 11 | 8 | APD (Canis familiaris [1]): 12%; APD (Canis familiaris [2]): 19%; APD (Canis familiaris [4]): 31%; APD (Canis familiaris [5]): 50%; Vmax (Canis familiaris [7]): 3; Vmax (Canis familiaris [8]): 3; Vmax (Canis familiaris [9]): 5; Vmax (Canis familiaris [10]): 4 |
| CS(=O)(=O)Nc1ccc(OCC(O)CN2CCN(c3ccccn3)CC2)cc1 (stereo not given) | 24 | 53 | 9 | 12 | – |
| CN(Cc1ccc2ccccc2n1)CC(O)COc1ccc(C#N)cc1 (stereo not given) | 0 | 41 | 19 | 8 | – |
| CN(Cc1ccc2ccccc2n1)C[C@@H](O)COc1ccc(NS(C)(=O)=O)cc1 | 27 | 70 | 4 | -1 | APD (Canis familiaris [1]): 12%; APD (Canis familiaris [2]): 22%; APD (Canis familiaris [4]): 25%; APD (Canis familiaris [5]): 48%; Vmax (Canis familiaris [7]): 9; Vmax (Canis familiaris [8]): -4; Vmax (Canis familiaris [9]): 6; Vmax (Canis familiaris [10]): -9 |
| CS(=O)(=O)Nc1ccc(OCCCN(Cc2ccc3cc(NS(C)(=O)=O)ccc3n2)C2CCCC2)cc1 | – | – | – | – | APD (Canis familiaris [13]): 13%; APD (Canis familiaris [14]): 30%; Vmax (Canis familiaris [15]): 7; Vmax (Canis familiaris [16]): 8 |
| CN(Cc1ccc2ccccc2n1)CC(O)COc1ccc(-n2ccnc2)cc1 (stereo not given) | 10 | 39 | -15 | -11 | – |
| Cn1c(N2CCN(CC(O)COc3ccc(NS(C)(=O)=O)cc3)CC2)nc2ccccc21 (stereo not given) | 21 | 83 | -3 | -9 | – |
| CN(CCCOc1ccc(NS(C)(=O)=O)cc1)Cc1cnc2ccccc2n1 | 27 | 62 | -16 | -14 | – |
| CN(Cc1cnc2ccccc2n1)CC(O)COc1ccc(NS(C)(=O)=O)cc1 (stereo not given) | 8 | 26 | 1 | 6 | – |
| Cc1nc2ccccc2nc1CN(C)CC(O)COc1ccc(-n2ccnc2)cc1 (stereo not given) | 24 | 69 | 13 | 10 | – |
| Cc1nc2ccccc2nc1CN(C)CC(O)COc1ccc(NS(C)(=O)=O)cc1 (stereo not given) | 11 | 17 | 7 | 3 | – |
| CN(Cc1ccc2ccccc2n1)CC(O)COc1ccc(-c2nn[nH]n2)cc1 (stereo not given) | 4 | 11 | -10 | 4 | – |
| CS(=O)(=O)Nc1ccc(OCC(O)CN2CCN(c3ncccn3)CC2)cc1 (stereo not given) | 15 | 23 | -17 | -12 | – |
| CN(Cc1cc2ccccc2o1)CC(O)COc1ccc(NS(C)(=O)=O)cc1 (stereo not given) | 16 | 47 | 4 | 16 | – |
| CN(Cc1nc2ccccc2n1C)CC(O)COc1ccc(NS(C)(=O)=O)cc1 (stereo not given) | 12 | 19 | 7 | 4 | – |
| CN(Cc1ccc2cc(Cl)ccc2n1)CC(O)COc1ccc(NS(C)(=O)=O)cc1 (stereo not given) | 29 | 65 | 0 | -2 | – |
| CN(Cc1ccc2cc(NS(C)(=O)=O)ccc2n1)CC(O)COc1ccc(NS(C)(=O)=O)cc1 (stereo not given) | 18 | 66 | -6 | -1 | APD (Canis familiaris [1]): 13%; APD (Canis familiaris [2]): 17%; APD (Canis familiaris [4]): 42%; APD (Canis familiaris [5]): 55%; Vmax (Canis familiaris [7]): -12; Vmax (Canis familiaris [8]): -2; Vmax (Canis familiaris [9]): -10; Vmax (Canis familiaris [10]): -4 |
| CN(Cc1ccc2ccccc2n1)CC(O)COc1ccc([N+](=O)[O-])cc1 (stereo not given) | 27 | 63 | 0 | -10 | – |
| CN(Cc1nc2ccccc2[nH]1)CC(O)COc1ccc(NS(C)(=O)=O)cc1 (stereo not given) | 3 | 14 | 1 | -11 | – |
| CC(C)N(Cc1ccc2ccccc2n1)CC(O)COc1ccc(NS(C)(=O)=O)cc1 (stereo not given) | 30 | 49 | -10 | -11 | – |
| CN(CCCOc1ccc(NS(C)(=O)=O)cc1)Cc1ccc2ccccc2n1 | 22 | 45 | 5 | 3 | AERP (Canis familiaris [17]): 52; HR (Canis familiaris [18]): -23; ACT (Canis familiaris [19]): -6; MBP (Canis familiaris [20]): -11; VERP (Canis familiaris [21]): 30; VCT (Canis familiaris [22]): 1 |
| O=[N+]([O-])c1ccc(OCC(O)CN2CCN(c3ccccn3)CC2)cc1 (stereo not given) | 15 | 29 | 8 | -19 | AERP (Canis familiaris [17]): 69; HR (Canis familiaris [18]): -33; ACT (Canis familiaris [19]): 16; MBP (Canis familiaris [20]): -33; VERP (Canis familiaris [21]): 25; VCT (Canis familiaris [22]): -7 |
| CN(Cc1ccc2ccccc2n1)C[C@H](O)COc1ccc(NS(C)(=O)=O)cc1 | 27 | 54 | -5 | 0 | APD (Canis familiaris [1]): 13%; APD (Canis familiaris [2]): 14%; APD (Canis familiaris [4]): 22%; APD (Canis familiaris [5]): 40%; Vmax (Canis familiaris [7]): 9; Vmax (Canis familiaris [8]): -4; Vmax (Canis familiaris [9]): 0; Vmax (Canis familiaris [10]): -3 |
| COc1ccc2nc(CN(C)CC(O)COc3ccc(NS(C)(=O)=O)cc3)ccc2c1 (stereo not given) | 16 | 54 | 0 | -6 | – |
